Assay outcomes (PubChem BioAssay)
CHO parental Ca = ATP-evoked calcium signal inhibitors, parental CHO, primary screen, counter-screen for OX1R antagonist project, cell-based, fluorescence, Fluo-8 calcium dye. parental CHO-K1, ATP-induced calcium, Fluo-8 fluorescence. inhibition, % at 5.6 µM. 330,000 tested, 0.63% active. AID 463079, 2010;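 active = inhibition above that plate's mean sample inhibition plus 3 SD, cut at about 26% in these data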;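 note: 0% = ATP-challenged DMSO wells and 100% = DMSO wells without ATP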
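Assay system: untransfected parental CHO cell line. Also added: ATP agonist challenge. Dosing: one dose, 5.6 µM nominal. Measured by: Fluo-8 fluorescence. Read-out: % inhibition. Benchmarks: ATP wells versus no-ATP DMSO wells. Repeats: no replicates.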
TAAR1 ag = human TAAR1 agonists, primary screen, Fluo-8 calcium fluorescence, CHO RD-HGA16 cells. vehicle wells 0%, saturating PEA agonist 100%. 360,000 tested, 0.99% active. activation, % at 3 µM. AID 624467, 2012. Trace amine-associated receptor 1 (Homo sapiens), Q96RJ0;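 active = activation above the mean activation of all test compounds in the run plus 3 SD, cut at about 38% in these data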
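Assay system: CHO-derived RD-HGA16 cells with stable Gα16 and human TAAR1; timing: 17-24 h seeding, 75 min 37 °C dye, 30 min RT; read-out: % activation from peak over basal fluorescence ratio, DMSO-to-PEA scaled; measured by: kinetic Fluo-8 calcium fluorescence; benchmarks: low control DMSO, high control PEA (EC100); doses: 3 µM single concentration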
TAAR1 antagonist = human TAAR1 antagonists, primary screen, Fluo-8 calcium fluorescence, CHO RD-HGA16 cells; inhibition, % at 3 µM; antagonist; 360,000 tested, 1.5% active; AID 624466, 2012; Trace amine-associated receptor 1 (Homo sapiens), Q96RJ0;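 active = inhibition above a per-plate cutoff, the mean inhibition of test compounds on that plate plus 3 SD, cut at about 49% in these data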;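 note: 0% = DMSO plus EC80 beta-PEA response and 100% = DMSO alone without agonist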
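Test system: RD-HGA16 CHO cells with stable hTAAR1 and Gα16 / Probe or stimulus: EC80 β-phenethylamine stimulus / Times: seeding 17-24 h prior, 75-min 37 °C, 30-min RT dye loading / Detection: Fluo-8 calcium-sensitive fluorescence / Read-out basis: % inhibition scaled between DMSO and EC80 PEA controls / Repeats: singlicate, one well per test compound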
OX1R antag-1 = antagonists of human orexin 1 receptor (OX1R); OX1R-expressing cells, FRET antagonist read-out; inhibition, % at 6.6 µM; 330,000 tested, 1.8% active; AID 485270, 2010; in the data active = inhibition mostly above about 38%, no sharp cut-off; inactive = mostly below about 40%;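 note: 0% = agonist challenge alone and 100% = reference antagonist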
Target sequence (O43613 whole entry, looked up): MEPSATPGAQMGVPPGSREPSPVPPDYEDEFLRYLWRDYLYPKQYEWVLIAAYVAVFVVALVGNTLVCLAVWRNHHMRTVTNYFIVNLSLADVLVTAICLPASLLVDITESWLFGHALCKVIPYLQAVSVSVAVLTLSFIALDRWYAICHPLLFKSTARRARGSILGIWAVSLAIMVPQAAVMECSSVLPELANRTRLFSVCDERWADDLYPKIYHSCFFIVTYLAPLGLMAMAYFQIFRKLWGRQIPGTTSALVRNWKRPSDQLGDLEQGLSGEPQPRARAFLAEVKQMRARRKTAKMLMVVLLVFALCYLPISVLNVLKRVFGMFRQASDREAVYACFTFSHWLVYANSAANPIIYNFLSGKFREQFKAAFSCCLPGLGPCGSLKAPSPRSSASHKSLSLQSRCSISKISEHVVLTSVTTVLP
GPR7 antag = GPR7 receptor antagonists, primary screen, cell-based, fluorescence, single concentration; inhibition, % at 4.4 µM; 290,000 tested, 1.1% active; Neuropeptides B/W receptor type 1 (Homo sapiens), P48145; GPR7-expressing cells, fluorescence antagonist assay; in the data active = inhibition above about 16%, passing the limit was not always enough;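 note: cells stimulated with the agonist NPW; 0% = agonist with vehicle and 100% = vehicle without agonist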
Target sequence (P48145 whole entry, looked up): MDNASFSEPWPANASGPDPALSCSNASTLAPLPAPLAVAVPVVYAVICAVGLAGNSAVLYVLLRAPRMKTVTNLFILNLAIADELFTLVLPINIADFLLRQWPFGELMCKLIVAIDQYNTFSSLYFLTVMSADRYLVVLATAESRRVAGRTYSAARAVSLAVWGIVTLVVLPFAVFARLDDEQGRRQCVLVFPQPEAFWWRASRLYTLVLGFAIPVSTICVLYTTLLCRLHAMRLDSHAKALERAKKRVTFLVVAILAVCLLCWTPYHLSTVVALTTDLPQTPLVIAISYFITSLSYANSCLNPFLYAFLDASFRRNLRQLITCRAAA
OX1R antag-2 = OX1R (HCRTR1) antagonists, primary screen, fluorescence, CHO/OX1R cells, Fluo-8 calcium, orexin A. Fluo-8 calcium fluorescence. inhibition, % at 5 µM. 330,000 tested, 0.43% active;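 active = inhibition above its plate's threshold, mean inhibition of all tested compounds on the plate plus 3 SD, cut at about 37% in these data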;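 note: 0% = orexin A challenge wells and 100% = SB-334867-A antagonist wells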
Numbers without * were called inactive; . = not tested or not shown. Only some compounds are listed: those with a hit (about 4.6% of all), similar ones and a draw of the others.

SMILES	CHO parental Ca	TAAR1 ag	TAAR1 antagonist	OX1R antag-1	GPR7 antag	OX1R antag-2
COc1ccc(C2=C(Nc3ccc(C)cc3)c3ccccc3C2=O)cc1	-18.3	4.7	28.6	24.0	-8.8	-29.6
CCn1cc(C(=O)NCc2cccs2)c(=O)c2cc(S(=O)(=O)N3CCOCC3)ccc21	-2.5	-1.8	-4.0	6.4	4.3	-17.3
Cc1ccc(SCC(=O)N(Cc2nc(-c3ccccc3)no2)C(C)C)cc1	45.8*	6.5	21.0	62.5	10.6	35.1
CC(=O)c1cccc(NC(=O)COC(=O)Cn2cnc3ccccc32)c1	-6.8	-1.7	-19.2	4.5	.	14.6
CC(=O)N(CN1C(=O)c2ccc([N+](=O)[O-])cc2C1=O)c1cccc(C(=O)O)c1	12.7	3.6	-12.8	52.2*	-7.3	1.3
CCOC(=O)c1nn(-c2sc(C(=O)OC)c(C)c2C(=O)OC)cc1O	-4.2	11.7	4.6	3.8	18.8*	-4.7
CCOC(=O)C1=C(c2ccccc2)NC(=O)NC1c1ccc(O)c(OCC)c1 (stereo not given)	-6.0	0.7	-11.9	14.5	-7.2	-10.2
O=C(N/N=C/c1ccc(Cl)c([N+](=O)[O-])c1)c1ccc2nc[nH]c2c1	-5.9	11.4	20.3	57.6*	4.5	-2.8
CSc1ccc(S(=O)(=O)NCC(=O)OCCOc2ccccc2)cc1[N+](=O)[O-]	21.0	8.0	29.1	53.8*	.	-13.0
COc1ccccc1CNc1nc(NCc2ccccc2)nc2ccsc12	.	50.5*	95.4*	.	.	.
COc1cc(/C=C(/C#N)C(=O)Nc2ccccc2)c(Br)cc1OCc1ccc(C(=O)O)cc1	59.3*	22.2	47.8	22.8	-20.2	65.2*
C#CCn1c(=NC(=O)CN2C(=O)CCC2=O)sc2cccc(OC)c21	-14.0	0.5	2.6	7.7	-7.2	-21.5
COc1ccc(C(=O)NCC2CCN(C(=O)C(=O)c3cccs3)CC2)cc1	.	0.5	-0.8	.	.	.
Cc1cccc(N=Nc2ccc(O)c3ncccc23)c1	67.7*	30.1	76.4*	24.4	-4.4	47.8*
COC(=O)c1ccc(CNC(=O)Cn2cnc3c(OCc4ccccc4)ncnc32)cc1	-5.0	21.4	-14.5	3.6	.	-5.5
O=C(Nc1cc(Sc2ccccn2)cc([N+](=O)[O-])c1)c1ccc([N+](=O)[O-])cc1	40.8*	14.9	24.3	22.1	-6.5	44.3*
Cc1ccccc1OCC(=O)N(Cc1nnc(-c2ccc(Cl)cc2)o1)C(C)C	-38.0	0.6	4.1	39.3*	.	8.6
Cc1cc(C(C)(C)C)oc1C(=O)N(CC(=O)NC1CCCC1)c1c(C)cccc1C	45.7*	12.3	30.0	77.0*	16.5	42.5*
COc1ccc(CNC(=O)COC(=O)/C=C/c2cccs2)cc1	-13.9	3.3	-20.0	7.5	4.0	-27.0
O=C(NC1CCCCC1)C1c2ccccc2OCC(=O)N1Cc1cccnc1 (stereo not given)	.	0.7	3.4	.	.	.
COc1cc2c(cc1NC(=O)COC(=O)[C@@H](NS(=O)(=O)c1ccccc1)C(C)C)oc1ccccc12	-5.4	3.5	24.9	74.6*	-10.3	19.6
CC(=O)CC1c2cc(F)ccc2C=C(c2ccsc2)N1c1ccc(-c2ccc(C(N)=O)cc2)cc1 (stereo not given)	.	1.2	8.0	.	.	.
Clc1ccc2[nH]cc(-c3nnnn3-c3ccc4ccccc4c3)c2c1	56.7*	7.6	49.0*	53.5	24.2	30.2
COC(=O)[C@H](Cc1ccccc1)NC(=O)NC(C)CCc1ccccc1 (stereo not given in full)	13.3	44.6*	13.1	7.7	22.5	23.2
Cc1nonc1C(=O)N/N=C/c1ccncc1	-8.2	2.8	-8.8	14.5	-10.5	-10.8
SMILES	CHO parental Ca	TAAR1 ag	TAAR1 antagonist	OX1R antag-1	GPR7 antag	OX1R antag-2
Cc1ccc(C(=O)N(CC#N)CC#N)cc1C	6.7	7.2	11.8	4.2	-3.9	3.7
CC1=C(C)/C(=N\OS(=O)(=O)c2ccc(C)cc2)C=CC1=O	67.5*	5.6	51.7*	81.6*	60.5*	57.5*
O=C(N[C@H](C(=O)N1CCC[C@H]1C(=O)NCc1ccccc1)c1ccccc1)c1ccc(Cl)c(Cl)c1	.	-1.2	-2.8	.	.	.
COc1ccc(OCCOC(=O)c2[nH]c(C)c(C(C)=O)c2C)cc1	44.7*	6.1	7.7	38.0	3.6	-1.6
COc1cc(/C=C2\SC(=S)N(Nc3ccccc3)C2=O)ccc1O	42.4*	54.4*	56.6*	21.2	13.4	40.0
NS(=O)(=O)c1ccc(N=Nc2ccc(=O)[nH]c2O)cc1	5.6	5.6	-3.2	74.4*	6.7	-17.4
CCOC(=O)N1CCN(C(=O)C2CCN(C(=O)c3ccc([N+](=O)[O-])cc3)CC2)CC1	-4.1	2.0	-6.2	54.8*	-18.7	-16.5
CC(C)(C)C(=O)NC(=S)NNC(=O)C(c1ccccc1)c1ccccc1	79.5*	.	.	1.0	89.8*	92.7*
CCC(=O)OCOc1ccc(/C=C2/CCC(CN(C)C)C2=O)cc1 (stereo not given)	.	20.2	41.0	.	.	.
CC(S(=O)(=O)c1ccccc1)S(=O)(=O)c1ccccc1	.	1.7	-11.3	.	.	.
O=C(COc1ccccc1Cl)c1ccc2c(c1)CCCC2	28.3*	1.0	20.1	22.8	-5.1	-28.0
Cc1ccccc1OCC(=O)N(Cc1nc(-c2ccccc2)no1)C(C)C	24.6	2.0	3.3	61.7*	-7.0	5.4
CCCCCC(=O)NC1CCCCN(C)C1=O (stereo not given)	.	3.3	-25.9	.	.	.
COc1ccc(C(=O)N2CCCC(C(N)=O)C2)cc1S(=O)(=O)N1CCOCC1 (stereo not given)	-3.1	15.4	-18.5	-2.5	.	-2.2
NS(=O)(=O)c1ccc(NC(=O)Nc2ccc(Cl)cc2)cc1	7.3	40.7*	38.5	4.7	2.2	0.1
CCN(C(=O)CSc1nnc(-c2cccc(F)c2)n1N)c1c(N)n(Cc2ccccc2)c(=O)[nH]c1=O	.	1.3	-5.7	.	.	.
CSc1nnc(-c2cccn(Cc3ccccc3)c2=O)o1	-16.2	3.0	-5.0	27.1	-8.3	-22.5
O=C(NCc1ccccc1)[C@@H]1CCCN1C(=O)[C@H]1CCCN1C(=O)c1cccs1	.	1.7	-40.4	.	.	.
CCC(COC)Oc1cc(NCc2ccccc2)c2ncn(C(C)C)c2c1 (stereo not given)	-2.7	16.5	7.4	35.0*	.	13.2
CCC(CO)Oc1cc(NCc2ccc(C(C)(C)C)cc2)c2ncn(C(C)C)c2c1 (stereo not given)	50.2*	17.4	29.1	14.2	.	49.5
CNc1c(NS(=O)(=O)c2ccc(OC)c(Cl)c2)c(=O)oc2ccccc12	-12.2	7.2	10.8	15.6	-4.3	-20.0
